Experiment [1] concerns the target Mu-type opioid receptor (Homo sapiens) (UniProt P35372). In words: Displacement of radioligand from opioid mu receptor assessed as 50% receptor inhibition at 10^-7 M. In short, it runs like this:
(§1)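 Part of a contracted (NovaScreen) panel of 64 radioligand/enzyme assays, with the test compound run at 10⁻⁵ M and 10⁻⁷ M. Each assay was scored by whether radioligand displacement exceeded 50% at each concentration.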

Experiment [2] has as its target Histamine H1 receptor (Homo sapiens) (UniProt P35367). The experiment in a line: Displacement of radioligand from histamine H1 receptor assessed as 50% receptor inhibition at 10^-7 M. In short, it runs like this:
as §1

Experiment [3] has as its target Cannabinoid receptor 1 (Homo sapiens) (UniProt P21554). The experiment in a line: Displacement of radioligand from cannabinoid CB1 receptor assessed as 50% receptor inhibition at 10^-7 M. In short, it runs like this:
as §1

Experiment [4] addresses Histamine H1 receptor (Homo sapiens) (UniProt P35367). In words: Displacement of radioligand from histamine H1 receptor assessed as 50% receptor inhibition at 10^-5 M. Summed up: as §1
A short description of experiment [5]: Displacement of radioligand from adrenergic alpha2 receptor assessed as 50% receptor inhibition at 10^-5 M. Summed up: as §1
The nature of experiment [6]: Displacement of radioligand from dopamine D4.2 receptor assessed as 50% receptor inhibition at 10^-5 M. Summed up: as §1
Experiment [7] in a line: Displacement of radioligand from BZT-sensitive L-type calcium channel assessed as 50% receptor inhibition at 10^-7 M. In short, it runs like this: as §1
Experiment [8] can be described thus: Displacement of radioligand from adrenergic beta1 receptor assessed as 50% receptor inhibition at 10^-7 M. Summed up: as §1
The target of experiment [9] is T1, Muscarinic acetylcholine receptor M2 (Homo sapiens) (UniProt P08172).
T1 sequence (whole entry): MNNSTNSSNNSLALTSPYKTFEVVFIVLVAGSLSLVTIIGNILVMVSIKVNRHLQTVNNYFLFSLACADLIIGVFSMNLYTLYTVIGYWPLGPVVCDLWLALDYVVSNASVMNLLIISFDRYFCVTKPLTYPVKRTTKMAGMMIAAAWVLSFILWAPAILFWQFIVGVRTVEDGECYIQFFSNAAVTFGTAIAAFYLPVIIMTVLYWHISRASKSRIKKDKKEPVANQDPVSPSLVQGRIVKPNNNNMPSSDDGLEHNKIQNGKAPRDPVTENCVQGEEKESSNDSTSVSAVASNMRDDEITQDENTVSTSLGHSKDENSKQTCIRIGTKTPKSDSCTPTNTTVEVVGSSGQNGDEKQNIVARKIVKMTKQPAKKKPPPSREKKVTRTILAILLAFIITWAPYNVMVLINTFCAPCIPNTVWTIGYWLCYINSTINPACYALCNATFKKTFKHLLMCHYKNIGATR
The experiment in a line: Displacement of radioligand from muscarinic M2 receptor assessed as 50% receptor inhibition at 10^-5 M. In short, it runs like this: as §1

Experiment [10] addresses D(1A) dopamine receptor (Homo sapiens, UniProt P21728). In words: Displacement of [3H]SCH-23390 from human D1 receptor in cell-based assay. In short, it runs like this:
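LhD1 cells were labelled with 0.18 nM [3H]SCH-23390, with 1 μM SCH-23390 for nonspecific binding. Ki was from standard assay conditions, as mean ± SEM of replicates. A value >10000 nM denotes under 30% displacement at that concentration.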

Experiment [11] in a line: Displacement of radioligand from adrenergic beta1 receptor assessed as 50% receptor inhibition at 10^-5 M. Summed up: as §1
Experiment [12] addresses Cannabinoid receptor 1 (Homo sapiens) (UniProt P21554). In words: Displacement of radioligand from cannabinoid CB1 receptor assessed as 50% receptor inhibition at 10^-5 M. In short, it runs like this:
as §1

Experiment [13] concerns the target T2, Glycine receptor subunit alpha-1 (Homo sapiens) (UniProt P23415).
T2 sequence (whole entry): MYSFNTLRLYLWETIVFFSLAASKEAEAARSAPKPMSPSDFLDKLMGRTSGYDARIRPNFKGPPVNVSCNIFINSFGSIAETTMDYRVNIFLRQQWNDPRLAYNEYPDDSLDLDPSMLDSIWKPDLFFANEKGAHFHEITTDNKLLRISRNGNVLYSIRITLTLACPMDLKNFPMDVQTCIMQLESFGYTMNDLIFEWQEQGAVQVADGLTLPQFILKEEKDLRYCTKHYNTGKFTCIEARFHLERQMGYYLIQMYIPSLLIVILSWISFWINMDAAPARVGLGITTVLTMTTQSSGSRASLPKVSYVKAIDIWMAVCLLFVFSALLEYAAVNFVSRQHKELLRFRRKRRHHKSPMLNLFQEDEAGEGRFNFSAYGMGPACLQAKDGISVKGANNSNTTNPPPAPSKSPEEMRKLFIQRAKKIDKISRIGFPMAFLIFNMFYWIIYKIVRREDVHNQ
The experiment in a line: Displacement of radioligand from strychnine sensitive glycine receptor assessed as 50% receptor inhibition at 10^-5 M. Summed up: as §1

Experiment [14] in a line: Displacement of radioligand from sodium channel site 2 assessed as 50% receptor inhibition at 10^-7 M. Summed up: as §1
The nature of experiment [15]: Displacement of radioligand from muscarinic receptor assessed as 50% receptor inhibition at 10^-5 M. In short, it runs like this:
as §1

Experiment [16] concerns the target Cannabinoid receptor 2 (Homo sapiens) (UniProt P34972). In words: Displacement of radioligand from cannabinoid CB2 receptor assessed as 50% receptor inhibition at 10^-5 M. In short, it runs like this: as §1
For experiment [17], the target named is 5-hydroxytryptamine receptor 2A (Homo sapiens, UniProt P28223). The experiment in a line: Displacement of […] from human 5HT2A receptor expressed in HEK cells. The format is cell-based, HEK293. For orientation: In a radioligand displacement assay an active substance lowers the binding of a labelled ligand.
Experiment [18] addresses T3, Muscarinic acetylcholine receptor M1 (Homo sapiens) (UniProt P11229).
T3 sequence (whole entry): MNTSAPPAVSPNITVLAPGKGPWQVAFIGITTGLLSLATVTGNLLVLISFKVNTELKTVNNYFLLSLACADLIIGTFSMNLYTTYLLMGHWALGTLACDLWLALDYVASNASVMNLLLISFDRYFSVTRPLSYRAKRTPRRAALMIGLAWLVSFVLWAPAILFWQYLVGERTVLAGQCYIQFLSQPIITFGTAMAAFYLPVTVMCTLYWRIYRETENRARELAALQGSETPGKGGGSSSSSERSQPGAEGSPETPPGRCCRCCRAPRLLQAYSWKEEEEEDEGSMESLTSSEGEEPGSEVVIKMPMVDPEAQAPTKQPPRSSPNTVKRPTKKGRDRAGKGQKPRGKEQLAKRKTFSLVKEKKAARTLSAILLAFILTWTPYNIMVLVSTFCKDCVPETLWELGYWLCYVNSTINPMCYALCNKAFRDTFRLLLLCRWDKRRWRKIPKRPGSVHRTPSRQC
The experiment in a line: Displacement of radioligand from muscarinic M1 receptor assessed as 50% receptor inhibition at 10^-5 M. In short, it runs like this: as §1

A short description of experiment [19]: Displacement of radioligand from adrenergic alpha1 receptor assessed as 50% receptor inhibition at 10^-7 M. Summed up:
as §1

The target in experiment [20] is Sodium-dependent noradrenaline transporter (Homo sapiens, UniProt P23975). In words: Displacement of [125I]RTI-55 from human NET expressed in HEK293 cells. The format is cell-based. Summed up:
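Nonspecific binding was defined with 5 μM mazindol. Ki was determined under standard conditions and reported as mean ± SEM of replicate assays. A value >10000 nM means less than 30% radioligand displacement at that concentration.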

Active and inactive are the calls of the source. The rule behind the calls is not given here. A value given as a limit tells only on which side of the number the result lay.

Chain of Cannabinoid receptor 1 (Homo sapiens) (P21554 whole entry): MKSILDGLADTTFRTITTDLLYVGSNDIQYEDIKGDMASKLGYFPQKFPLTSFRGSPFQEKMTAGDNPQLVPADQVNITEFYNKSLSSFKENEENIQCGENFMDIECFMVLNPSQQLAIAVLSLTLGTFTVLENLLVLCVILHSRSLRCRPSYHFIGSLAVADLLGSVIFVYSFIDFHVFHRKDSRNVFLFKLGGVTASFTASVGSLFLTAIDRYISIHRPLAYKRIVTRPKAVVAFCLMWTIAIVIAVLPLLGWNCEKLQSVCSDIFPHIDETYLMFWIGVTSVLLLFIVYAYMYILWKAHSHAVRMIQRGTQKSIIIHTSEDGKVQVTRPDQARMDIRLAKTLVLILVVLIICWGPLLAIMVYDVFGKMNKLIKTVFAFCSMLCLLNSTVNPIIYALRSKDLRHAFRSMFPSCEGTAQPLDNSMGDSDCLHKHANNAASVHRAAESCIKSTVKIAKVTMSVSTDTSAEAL
Chain of Histamine H1 receptor (Homo sapiens) (P35367 whole entry): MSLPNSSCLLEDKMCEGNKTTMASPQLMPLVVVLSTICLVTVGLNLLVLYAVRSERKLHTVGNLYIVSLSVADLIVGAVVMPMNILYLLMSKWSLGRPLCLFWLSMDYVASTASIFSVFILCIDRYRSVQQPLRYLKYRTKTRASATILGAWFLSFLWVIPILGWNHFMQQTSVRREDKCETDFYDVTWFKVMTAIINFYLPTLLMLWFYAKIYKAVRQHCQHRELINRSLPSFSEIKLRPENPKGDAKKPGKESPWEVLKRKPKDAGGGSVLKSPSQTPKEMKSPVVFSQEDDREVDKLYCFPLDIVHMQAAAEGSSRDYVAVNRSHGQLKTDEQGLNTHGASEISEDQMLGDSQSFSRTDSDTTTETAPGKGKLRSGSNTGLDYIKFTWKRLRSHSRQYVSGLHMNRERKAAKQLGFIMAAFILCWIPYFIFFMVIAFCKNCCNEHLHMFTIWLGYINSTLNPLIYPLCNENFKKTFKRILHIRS
Chain of 5-hydroxytryptamine receptor 2A (P28223 whole entry): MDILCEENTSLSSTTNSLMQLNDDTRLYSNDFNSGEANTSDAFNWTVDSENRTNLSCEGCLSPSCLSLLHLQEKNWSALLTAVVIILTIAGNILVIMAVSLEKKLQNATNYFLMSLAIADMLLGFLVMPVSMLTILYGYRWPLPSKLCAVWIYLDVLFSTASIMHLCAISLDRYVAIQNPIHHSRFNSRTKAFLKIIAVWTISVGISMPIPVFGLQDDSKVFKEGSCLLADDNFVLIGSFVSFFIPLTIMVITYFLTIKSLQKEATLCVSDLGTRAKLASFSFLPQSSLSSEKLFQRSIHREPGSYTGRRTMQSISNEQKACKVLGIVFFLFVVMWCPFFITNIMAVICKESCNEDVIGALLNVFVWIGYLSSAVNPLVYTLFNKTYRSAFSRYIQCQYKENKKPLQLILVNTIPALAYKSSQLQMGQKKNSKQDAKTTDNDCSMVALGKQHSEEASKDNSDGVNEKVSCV
Chain of Mu-type opioid receptor (Homo sapiens) (P35372 whole entry): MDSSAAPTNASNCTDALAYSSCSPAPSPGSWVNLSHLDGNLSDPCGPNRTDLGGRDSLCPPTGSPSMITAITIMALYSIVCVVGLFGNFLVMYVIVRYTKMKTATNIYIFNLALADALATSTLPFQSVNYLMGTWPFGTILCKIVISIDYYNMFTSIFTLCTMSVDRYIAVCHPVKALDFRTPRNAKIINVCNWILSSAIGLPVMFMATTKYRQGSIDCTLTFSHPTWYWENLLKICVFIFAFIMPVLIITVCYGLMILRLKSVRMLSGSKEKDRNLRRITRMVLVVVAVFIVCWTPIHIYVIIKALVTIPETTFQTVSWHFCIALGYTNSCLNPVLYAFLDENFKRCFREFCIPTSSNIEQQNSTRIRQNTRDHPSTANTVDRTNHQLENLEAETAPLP
Chain of Sodium-dependent noradrenaline transporter (P23975 whole entry): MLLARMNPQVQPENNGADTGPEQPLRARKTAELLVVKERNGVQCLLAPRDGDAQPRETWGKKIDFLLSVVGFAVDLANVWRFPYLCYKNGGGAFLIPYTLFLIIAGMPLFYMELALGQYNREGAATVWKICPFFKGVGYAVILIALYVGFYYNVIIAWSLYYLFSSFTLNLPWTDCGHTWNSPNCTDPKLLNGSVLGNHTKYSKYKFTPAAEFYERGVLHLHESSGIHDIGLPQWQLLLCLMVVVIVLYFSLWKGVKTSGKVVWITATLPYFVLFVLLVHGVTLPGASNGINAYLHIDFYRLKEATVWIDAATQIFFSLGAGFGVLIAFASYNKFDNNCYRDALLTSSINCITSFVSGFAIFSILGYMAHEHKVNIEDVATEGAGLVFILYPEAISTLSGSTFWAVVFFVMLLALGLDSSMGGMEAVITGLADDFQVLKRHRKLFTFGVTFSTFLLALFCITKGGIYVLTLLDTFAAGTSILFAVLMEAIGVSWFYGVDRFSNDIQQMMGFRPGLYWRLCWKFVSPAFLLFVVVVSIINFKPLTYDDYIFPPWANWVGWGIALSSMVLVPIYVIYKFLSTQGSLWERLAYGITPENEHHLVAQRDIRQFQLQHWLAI
Chain of Cannabinoid receptor 2 (Homo sapiens) (P34972 whole entry): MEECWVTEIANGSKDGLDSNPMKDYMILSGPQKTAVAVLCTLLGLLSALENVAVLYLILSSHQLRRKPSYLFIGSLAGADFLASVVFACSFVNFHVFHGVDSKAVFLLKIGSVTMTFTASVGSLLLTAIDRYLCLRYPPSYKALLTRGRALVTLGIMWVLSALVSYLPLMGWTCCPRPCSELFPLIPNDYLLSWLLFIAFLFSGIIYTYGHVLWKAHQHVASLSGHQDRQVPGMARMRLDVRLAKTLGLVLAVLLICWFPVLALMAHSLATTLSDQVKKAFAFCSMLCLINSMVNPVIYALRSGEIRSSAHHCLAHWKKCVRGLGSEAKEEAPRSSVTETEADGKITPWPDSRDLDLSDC
Chain of D(1A) dopamine receptor (P21728 whole entry): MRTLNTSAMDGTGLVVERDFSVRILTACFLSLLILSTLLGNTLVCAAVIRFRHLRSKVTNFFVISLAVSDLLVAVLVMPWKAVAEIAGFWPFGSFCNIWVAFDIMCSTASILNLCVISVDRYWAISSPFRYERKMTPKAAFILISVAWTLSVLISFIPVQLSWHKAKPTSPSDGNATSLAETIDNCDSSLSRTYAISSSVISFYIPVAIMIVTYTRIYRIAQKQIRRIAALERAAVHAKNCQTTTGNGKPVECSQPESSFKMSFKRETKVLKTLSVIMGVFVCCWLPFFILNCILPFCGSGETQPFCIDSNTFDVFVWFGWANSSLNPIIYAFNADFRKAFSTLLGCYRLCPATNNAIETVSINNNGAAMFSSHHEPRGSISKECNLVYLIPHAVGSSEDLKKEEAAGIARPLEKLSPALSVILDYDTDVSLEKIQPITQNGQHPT

Turning to `COc1cc2c(cc1OC)CN(CCCCn1cc(-c3ccc(F)cc3)c3ccccc31)CC2`, the inhibition entry in experiment [1], in experiment [2], in [3], in [7], in experiment [8] and in experiment [14] was “inactive” each time. In addition, the inhibition result in experiment [19] is “inactive”. In addition, the inhibition result in experiment [4], in [5], in [6], in experiment [9], in experiment [11] and in experiment [12] was “Active” throughout. Moreover, the inhibition result in experiment [13], in [15], in experiment [16] and in experiment [18] was “Active” throughout. For the same compound, the Ki was above 10 µM in experiment [10], 1.27 µM in experiment [17] and 1.35 µM in [20].

Usually Ki stands for the dissociation constant of the complex between target and ligand, obtained from inhibition or displacement. Lower therefore signals tighter binding.

Values taken from ChEMBL document CHEMBL1828538, “Synthesis and pharmacological evaluation of indole-based sigma receptor ligands” (Eur J Med Chem, 2011).
